# BaF3 tox = reduces parental Ba/F3 cell viability, JAK2V617F counter-screen. CellTiter-Glo ATP luminescence. inhibition, % at 5.6 µM. 1.1% of 220,000 active;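 active = inhibition above a per-campaign cutoff, the mean inhibition of all tested compounds plus 3 SD, cut at about 27% in these data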;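 note: 0% = DMSO wells and 100% = JAK Inhibitor I control wells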
# IEC-6 cytotox = kills IEC-6 intestinal cells in KLF5 counter-screen; IEC-6 cytotoxicity, luminescence viability; inhibition, % at 5 µM; 0.78% of 290,000 active; AID 1825; in the data active = inhibition above about 22%;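 note: 0% = plate median of test compound wells and 100% = cytotoxic reference compound wells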
# Ba/F3 V617F tox = lowers viability of Ba/F3 cells expressing EpoR and JAK2V617F | ATP luminescence | inhibition, % at 5.6 µM | 1.1% of 220,000 active | AID 1446;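 active = inhibition above the campaign mean plus 3 SD over all tested compounds, cut at about 24% in these data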;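 note: cytokine-independent growth of Ba/F3 cells driven by EpoR plus mutant JAK2; 0% = DMSO-treated cells and 100% = JAK inhibitor I control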
# MT stabilizer = microtubule stabilizers in HeLa cells; % tubulin-high responders, % at 10 µM; HeLa tubulin immunostaining HCS, 24 h; share of cells brighter than vehicle mean+2SD; 0.83% of 200,000 active;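 active = plate Z-score above 3 for both tubulin-high and condensed-nucleus cell shares, with cell loss under 80%, at 10 µM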;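 note: anti alpha tubulin signal scored within the nucleus-defined area of each cell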
# APP 5UTR inh = APP translation inhibition. SH-SY5Y APP 5'UTR-luciferase reporter, luminescence. inhibition, % at 2 µM. 0.82% of 190,000 active;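 active = inhibition above a set limit, derived from the sample mean plus 3 SD, cut at about 45% in these data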
# b-catenin transl = modulators of beta-catenin nuclear translocation; HeLa beta-catenin nuclear translocation, immunofluorescence imaging; nuclear translocation activity, % at 5 µM; 0.3% of 190,000 active;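 active = nuclear translocation activity above 50% at 5 µM, with a well cell count of 50 or more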;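 note: per-cell ratio of nuclear to cytoplasmic median beta-catenin stain intensity; plate controls were DMSO negative control for no effect and GSK-3 inhibitor IX positive control for full effect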
#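 Test system: human HeLa cells, native beta-catenin. Compound dosing: 5 µM primary single dose, 0.1% DMSO, 0.02–20 µM confirmation series. Incubation: compound exposure 24 h at 37°C. Detection: beta-catenin immunostaining with DAPI counterstain, 20x imaging, 6 fields/well. Read-out basis: Nuclear/cytoplasmic beta-catenin signal ratio, % activation.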
# Numbers without * were called inactive; nt = no result given. Compounds with a hit are over-represented: about 2.2% of the library has one in this group of screens.
SMILES,BaF3 tox,IEC-6 cytotox,Ba/F3 V617F tox,MT stabilizer,APP 5UTR inh,b-catenin transl
CCCOc1ccc(CSC(=N)N)cc1C(=O)OC,0,-1,0,nt,nt,0
Cc1c(C(=O)C(=O)N2CCCc3ccccc32)c2ccccc2n1C,0,3,-3,30*,11,1
O=C(CN1CCN(Cc2ccccc2)CC1)Nc1ccc(Br)cc1,nt,-2,nt,nt,nt,nt
O=C(O)CCC(=O)Nc1nnc(C(F)(F)F)s1,0,0,-2,3,0,-1
Nc1ncc(-c2nnnn2-c2ccc(Cl)cc2)c(-c2ccc(Cl)cc2)n1,32*,18,28*,16,17,18
CCCC(C)C(=O)Nc1ncc(S(=O)(=O)c2ccc([N+](=O)[O-])cc2)s1 (centres undefined),nt,-10,nt,nt,nt,nt
Cc1c(-c2ccc(Cl)cc2)[n+](=O)c(-c2ccccc2)cn1[O-],-2,-4,-3,nt,nt,1
COCCCNC(=S)N(CCO)Cc1cc2cc3c(cc2[nH]c1=O)OCO3,nt,0,nt,nt,nt,nt
Cc1ccccc1N1CCN(C2=NC(=O)/C(=C\c3cccs3)S2)CC1,9,0,2,9.4*,-16,0
CC(=O)Nc1ccccc1N(C)S(=O)(=O)c1ccc(C)cc1,3,2,-3,47*,-5,5
Cc1ccc(-c2c[n+](CC(=O)N3c4ccccc4Sc4ccccc43)c3n2CCC3)cc1,7,1,1,3,-14,0
Cc1nn(-c2ccccc2)c(Cl)c1/C=C1\N=C(c2ccccc2)OC1=O,0,-3,-2,2,-16,nt
Cc1cc(C(=O)NC2CC2)c2ccccc2n1,3,6,5,4,-13,1
CCCCC(=NCCc1c(C)[nH]c2ccccc12)C1=C(O)CC(c2ccccc2)CC1=O (centres undefined),5,0,0,9,5,50*
CCOC(=O)Cc1ccc(NC(=O)c2ccc([N+](=O)[O-])cc2)cc1,33*,4,-2,5,-3,-5
CCCC(=NCCc1c(C)[nH]c2ccccc12)C1=C(O)CC(c2ccccc2)CC1=O (centres undefined),6,-10,0,26*,84*,132*
NC(=S)N/N=C/c1ccc(C23CC4CC(CC(C4)C2)C3)cc1,nt,22,nt,nt,nt,nt
C=CC[N+](C)(C)C/C(Cl)=C(\Cl)c1ccccc1,27*,4,26*,2,19,-2
CCc1nnc(NC(=O)c2nc(Cl)ccc2Cl)s1,nt,-2,nt,nt,nt,nt
C=CCSc1nc2ccccc2n1C(=O)/C=C/c1cc(OC)c(OC)c(OC)c1,1,4,2,3,58*,nt
COc1ccc(N2C(=O)CCC(C(=O)N3CCC(C(N)=O)CC3)C2c2ccc(F)cc2)cc1 (centres undefined),69*,3,2,4,-5,-2
CCOc1ccc(C(=O)OCC(=O)N2CC(C)OC(C)C2)cc1OCC (centres undefined),nt,4,nt,nt,nt,nt
COc1ccc(-c2c[n+](CC(=O)OC3CC(C)CCC3C(C)C)c3n2CCC3)cc1 (centres undefined),82*,13,99*,4,2,-3
CC1CCCC(NC(=O)COC(=O)CN2C(=O)C3CCCCC3C2=O)C1C (centres undefined),2,-3,-4,2,66*,0
Cc1ccc(NNC(=O)c2cc(C)on2)c(C)c1,-1,4,2,nt,nt,0
SMILES,BaF3 tox,IEC-6 cytotox,Ba/F3 V617F tox,MT stabilizer,APP 5UTR inh,b-catenin transl
Cc1cc2c(cc1C)C(c1ccccc1Br)CC(=O)N2 (centres undefined),1,4,-3,10,-6,0
COc1ccc(S(=O)(=O)NCC(c2cccnc2)N2CCN(Cc3ccccc3)CC2)cc1C (centres undefined),nt,2,nt,nt,nt,nt
CCCCNC(C(=O)Nc1cccc(S(=O)(=O)N2CCOCC2)c1)c1ccccc1 (centres undefined),36*,-6,0,4,-4,-4
O=C(Cn1c(-c2ccccc2)c[n+]2ccsc12)c1ccccc1,60*,3,70*,9,4,2
Cc1ccc(Cn2c(Sc3ncccn3)nc3c2c(=O)[nH]c(=O)n3C)cc1,0,-4,-1,7,3,-2
COc1ccc(C(NC(=O)C(C)C)c2c(O)ccc3ccccc23)cc1 (centres undefined),2,-6,0,13*,-3,0
COc1ccc2nc(NC(=O)c3cccc(OCc4c(C)noc4C)c3)sc2c1,3,6,-1,30*,86*,72*
O=C(CC1C(=O)NCCN1Cc1c(F)cccc1Cl)NCCc1ccccn1 (centres undefined),8,1,3,2,8,-2
Oc1c(C(Nc2ccccn2)c2cccnc2)cc(Cl)c2cccnc12 (centres undefined),4,1,-4,3,30,0
CCN(CC)CCNC(=O)CCN1N=C(c2ccccc2)CCC1=O,nt,0,nt,nt,nt,nt
COc1ccc(Cl)cc1N(CC(=O)NCCSc1ccccn1)S(=O)(=O)c1ccccc1,nt,6,nt,nt,nt,nt
COC(=O)C(CC(=O)c1ccc(Br)cc1)n1cccn1 (centres undefined),nt,6,nt,nt,nt,nt
COc1ccc(/C=C2\C(=O)NCC(=O)N2Cc2ccccc2)cc1,3,16,0,32*,-6,-2
Cc1ccc(-n2c(-c3ccccc3)c[nH]c2=S)cc1,2,-7,-1,3,-11,-2
O=C1/C(=C/c2ccccc2[N+](=O)[O-])COc2ccccc21,-3,2,4,6,86*,1
CCOc1ccc(-n2c(-c3ccccc3)c[n+]3c2CCCCC3)cc1,70*,22,89*,7,-12,2
COc1cc(Cl)ccc1S(=O)(=O)n1nc(C)cc1C,93*,2,-2,4,8,-1
COc1ccc(-c2nc(-c3cccc(C)c3)nc(N3CCN(C)CC3)c2C#N)cc1,2,2,4,39*,10,21
O=C(COC(=O)c1cccc2ccccc12)Nc1ncc(C(F)(F)F)cc1Cl,3,-3,-3,3,-13,nt
CC(=O)c1ccc(OCC(O)COc2ccc(C(C)=O)cc2)cc1,96*,1,3,2,11,-4
CC(C)COP(=O)(CNC(=O)CN1C(=O)c2ccccc2S1(=O)=O)OCC(C)C,4,-5,-1,3,14,-5
O=C(CCc1ccc(S(=O)(=O)NCCc2ccccc2)cc1)Nc1ccc2c(c1)OCCO2,5,0,0,8,75*,-1
COc1cccc(/C=N/n2c(-c3n[nH]c4c3CCC4)n[nH]c2=S)c1O,3,0,3,5,-14,1
COc1cc(/C=N/OCC(=O)Nc2ccc(OC(F)F)cc2)ccc1OCc1ccccc1,6,-3,3,17*,-4,4
COc1ccc(C(=O)N2CCCc3ccccc32)cc1OC,nt,-2,nt,nt,nt,nt
COc1ccc(CCN2CCCn3c2nc2c3c(=O)n(C)c(=O)n2C)cc1OC,nt,3,nt,nt,nt,nt
Cc1cnc(C(=O)Nc2ccc(C(C)C)cc2)cn1,-1,-2,-1,18*,-78,19
